Source: ChEMBL document CHEMBL1177650, “Synthesis, structural elucidation and in vitro antiparasitic activity against Trypanosoma cruzi and Leishmania chagasi parasites of novel tetrahydro-1-benzazepine derivatives” (Bioorg Med Chem, 2010)

Experiments:
[1] = Cytotoxicity against african green monkey Vero cells after 72 hrs by MTT assay; assay type: cell-based; settings: chlorocebus sabaeus
In short: (§1)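 Vero or transformed THP-1 cells incubated with compound (0.3–300 μM) 72 h at 37 °C, 5% CO2; untreated controls. MTT read-out, formazan OD at 580 nm; % cytotoxicity = 100 × (OD control − OD treated)/OD control. CC50/CC90 by sigmoidal regression; triplicates, repeated twice. DMSO stocks 100× concentrated, diluted in medium.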

[2] = Cytotoxicity against human THP1 cells after 72 hrs by MTT assay; assay type: cell-based; settings: THP-1 cells; in short: as §1
Trypanosoma cruzi [3] = assay: Antitrypanosomal activity against Trypanosoma cruzi 320I01 epimastigotes after 72 hrs by haemocytometry; assay type: functional, organism-based; settings: 320I01, 72 h
In short: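 Late-phase T. cruzi epimastigotes cultured in LIT medium with hiFCS at 28 °C; threefold serial dilutions (0.3–100 μM) for 72 h at 28 °C, untreated controls. Parasites counted in a haemocytometer; IC50/IC90 by sigmoidal regression; each concentration in triplicate, two experiments.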

Leishmania chagasi [4] = assay: Antileishmanial activity against Leishmania chagasi MHOM/BR/74/PP75 promastigotes after 72 hrs by haemocytometry; assay type: functional, organism-based; settings: MHOM/BR/74/PP75, 72 h
In short: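 Late-phase L. chagasi promastigotes, grown at 28 °C in RPMI 1640 with hemin, HEPES and 10% hiSBF, exposed to threefold serial dilutions (0.3–100 μM) for 72 h at 28 °C; untreated controls. Growth inhibition from haemocytometer counts; IC50/IC90 by sigmoidal regression; triplicates, repeated twice.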

Trypanosoma cruzi [5] = assay: Antitrypanosomal activity against Trypanosoma cruzi 320I01 amastigotes infected in african green monkey Vero cells after 5 days by Giemsa staining; assay type: functional, organism-based; settings: 320I01, Vero, 120 h
In short: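 Vero cells (RPMI, 5% hiSBF, 37 °C, 5% CO2) infected 24 h with tissue-derived T. cruzi trypomastigotes at parasite:cell 10:1. Compound dilutions (top 100 μM) applied 5 days at 37 °C, 5% CO2, medium changed once at day 3. Infected cells scored per 300 cells on methanol-fixed Giemsa preparations; IC50/IC90 by sigmoidal regression; triplicates, two experiments.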

[6] = Selectivity index, CC50 for human THP1 cells to IC50 for Leishmania chagasi MHOM/BR/74/PP75 promastigotes; assay type: functional, THP-1
In short: (§2)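 Selectivity index computed as CC50 in THP-1 cells divided by IC50 against the L. chagasi stage named in the line.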

[7] = Selectivity index, CC50 for human THP1 cells to IC50 for Leishmania chagasi MHOM/BR/74/PP75 amastigotes; assay type: functional, THP-1; in short: as §2
Leishmania chagasi [8] = assay: Antileishmanial activity against Leishmania chagasi MHOM/BR/74/PP75 amastigotes infected in human THP1 cells after 5 days by Giemsa staining; assay type: functional, organism-based; settings: MHOM/BR/74/PP75, THP-1, 120 h
In short: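 THP-1 cells (RPMI, 5% hiSBF, 37 °C, 5% CO2) transformed, then infected 24 h with late-phase L. chagasi promastigotes at parasite:cell 10:1. Treated with compound dilutions (top 100 μM) 5 days at 37 °C, 5% CO2, medium changed once after 3 days. Infected cells counted per 300 cells on methanol-fixed Giemsa slides; IC50/IC90 by sigmoidal regression; triplicates, repeated twice.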

[9] = Selectivity index, CC50 for african green monkey Vero cells to IC50 for Trypanosoma cruzi 320I01 amastigotes; assay type: functional
In short: (§3)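 Selectivity index computed as CC50 in Vero cells divided by IC50 against the T. cruzi stage named in the line.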

[10] = Selectivity index, CC50 for african green monkey Vero cells to IC50 for Trypanosoma cruzi 320I01 epimastigote; assay type: functional; in short: as §3

SMILES	IC50 (Trypanosoma cruzi [3]) [µM]	IC90 (Trypanosoma cruzi [3]) [µM]	IC50 (Leishmania chagasi [4]) [µM]	IC90 (Leishmania chagasi [4]) [µM]	IC50 (Trypanosoma cruzi [5]) [µM]	IC90 (Trypanosoma cruzi [5]) [µM]	IC50 (Leishmania chagasi [8]) [µM]	IC90 (Leishmania chagasi [8]) [µM]	CC50 at 72 h [1] [µM]	CC90 at 72 h [1] [µM]	CC50 at 72 h [2] [µM]	CC90 at 72 h [2] [µM]	Selectivity Index [6]	Selectivity Index [7]	Selectivity Index [9]	Selectivity Index [10]
O[C@@H]1Cc2cc(F)ccc2N[C@H](c2ccc(Cl)cc2)C1 (relative stereo)	45.9	> 100	17.1	77.7	> 100	> 100	> 100	> 100	194	> 300	100	> 300	5.86	>1	>1.9	4.21
FC(F)(F)Oc1ccc2c(c1)C[C@H]1C[C@@H](c3ccccc3)N2O1 (relative stereo)	26.9	> 100	15.7	34.7	> 100	> 100	> 100	> 100	> 300	> 300	> 300	> 300	>19	>3	>3	>11
O[C@@H]1Cc2cc(Cl)ccc2N[C@H](c2ccccc2)C1 (relative stereo)	49.6	> 100	22.1	90.6	> 100	> 100	> 100	> 100	191	> 300	188	> 300	8.5	>1	>2	3.85
Cc1ccc2c(c1)C[C@H]1C[C@@H](c3ccccc3Cl)N2O1 (relative stereo)	14.3	30.4	41.7	49.5	51.9	> 100	> 100	> 100	50.2	> 300	66.8	109	1.6	>0.66	0.96	3.51
O[C@@H]1Cc2cc(Br)ccc2N[C@H](c2ccccc2)C1 (relative stereo)	15.7	57.4	45	> 100	97.8	99.4	97.7	> 100	42.1	> 300	185	> 300	4.1	>1	0.43	2.68
O[C@@H]1Cc2cc(Cl)ccc2N[C@H](c2ccc(Cl)cc2)C1 (relative stereo)	16.4	29.7	14.1	41	> 100	> 100	> 100	> 100	76.6	> 300	49.2	> 300	3.49	>0.49	>0.8	4.65
O[C@@H]1Cc2cc(Cl)ccc2N[C@H](c2ccccc2F)C1 (relative stereo)	17.3	79.9	54.5	> 100	> 38.1	> 38.1	> 100	> 100	182	> 300	110	273	2.02	>1	>4	10.53

Further compounds by falling IC50 (Trypanosoma cruzi [3]), results first:

IC50 (Trypanosoma cruzi [3]) [µM]	IC90 (Trypanosoma cruzi [3]) [µM]	IC50 (Leishmania chagasi [4]) [µM]	IC90 (Leishmania chagasi [4]) [µM]	IC50 (Trypanosoma cruzi [5]) [µM]	IC90 (Trypanosoma cruzi [5]) [µM]	IC50 (Leishmania chagasi [8]) [µM]	IC90 (Leishmania chagasi [8]) [µM]	SMILES	CC50 at 72 h [1] [µM]	CC90 at 72 h [1] [µM]	CC50 at 72 h [2] [µM]	CC90 at 72 h [2] [µM]	Selectivity Index [6]	Selectivity Index [7]	Selectivity Index [9]	Selectivity Index [10]
34.2	89.4	38.3	67.5	45.4	66.8	> 100	> 100	Clc1ccc([C@@H]2C[C@@H]3Cc4ccccc4N2O3)cc1 (relative stereo)	> 300	> 300	> 300	> 300	>7	>3	>6	>8
31.8	> 100	> 100	> 100	> 100	> 100	> 100	> 100	O[C@@H]1Cc2ccccc2N[C@H](c2ccccc2)C1 (relative stereo)	> 300	> 300	> 300	> 300	>3	>3	>3	>9
27.2	54.4	9.54	11.7	> 94.9	> 94.9	> 94.9	> 94.9	O[C@@H]1Cc2cc(Cl)ccc2N[C@H](c2ccc(Br)cc2)C1 (relative stereo)	57.7	164	153	280	16.05	>1.61	>0.6	2.12
22.4	67.2	41.3	49.4	45.8	73.6	> 100	> 100	Cc1ccc2c(c1)C[C@@H](O)C[C@@H](c1ccccc1Cl)N2 (relative stereo)	82.4	> 300	85.2	> 300	2.06	>0.85	1.8	3.67
18.9	38.1	23.8	67.3	> 100	> 100	> 100	> 100	Fc1ccccc1[C@@H]1C[C@@H]2Cc3cc(Cl)ccc3N1O2 (relative stereo)	123	> 300	> 300	> 300	>12	>3	>1	6.51
17.6	43.9	51.3	> 100	> 100	> 100	> 100	> 100	Clc1ccc2c(c1)C[C@H]1C[C@@H](c3ccccc3Cl)N2O1 (relative stereo)	109	> 300	> 300	> 300	>5	>3	>1	6.17
15.6	54.9	> 100	> 100	98	> 100	> 100	> 100	Cc1cccc([C@@H]2C[C@H](O)Cc3ccccc3N2)c1 (relative stereo)	> 300	> 300	176	> 300	>1	>1	>3	>19
14.8	53	14.7	30.3	> 32.5	> 32.5	> 32.5	> 32.5	O[C@@H]1Cc2cc(Cl)ccc2N[C@H](c2c(Cl)cccc2Cl)C1 (relative stereo)	49.9	176	59.6	> 293	4.06	>1	>1	3.36
